Assay results taken from ChEMBL document CHEMBL5696442, “Discovery of type II inhibitors of TGFβ-activated kinase 1 (TAK1) and mitogen-activated protein kinase kinase kinase kinase 2 (MAP4K2)” (J Med Chem, 2015).
Active and inactive are the calls of the source. The calls are words filed in the database; no cut-off is given here.

What was measured:
[1] = target: Serine/threonine-protein kinase WNK1 (Homo sapiens) (UniProt Q9H4A3); experiment: Inhibition of Wnk1 ATP Loop labeling site in human A-375 cells at 0.5 uM by KiNativ Profiling analysis relative to control; format: cell-based
[2] = target: Ribosomal protein S6 kinase alpha-2 (Homo sapiens) (UniProt Q15349); experiment: Inhibition of RSK3 Protein Kinase Domain in human A-375 cells at 0.05 uM by KiNativ Profiling analysis relative to control; format: cell-based
[3] = target: Mitogen-activated protein kinase kinase kinase kinase 4 (Homo sapiens, UniProt O95819); experiment: Inhibition of ZC1/HGK Lys1 labeling site in human A-375 cells at 0.05 uM by KiNativ Profiling analysis relative to control; format: cell-based
[4] = target: Serine/threonine-protein kinase 24 (Homo sapiens) (UniProt Q9Y6E0); experiment: Inhibition of MST3 Lys2 labeling site harbouring DIKAANVLLSEHGEVK in human A-375 cells at 0.5 uM by KiNativ Profiling analysis relative to control; format: cell-based
[5] = target: Phosphatidylinositol 4-kinase beta (Homo sapiens) (UniProt Q9UBF8); experiment: Inhibition of PI4KB ATP labeling site harbouring VPHTQAVVLNSKDK in human A-375 cells at 0.5 uM by KiNativ Profiling analysis relative to control; format: cell-based
[6] = target: STE20-like serine/threonine-protein kinase (Homo sapiens) (UniProt Q9H2G2); experiment: Inhibition of SLK Lys1 labeling site in human A-375 cells at 0.05 uM by KiNativ Profiling analysis relative to control; format: cell-based
[7] = target: Protein kinase C alpha type (Homo sapiens) (UniProt P17252); experiment: Inhibition of PKCa Lys2 labeling site in human A-375 cells at 0.5 uM by KiNativ Profiling analysis relative to control; format: cell-based
[8] = target: Serine/threonine-protein kinase SMG1 (Homo sapiens) (UniProt Q96Q15); experiment: Inhibition of SMG1 ATP labeling site harbouring SYPYLFKGLEDLHLDER in human A-375 cells at 0.05 uM by KiNativ Profiling analysis relative to control; format: cell-based
[9] = target: Mitogen-activated protein kinase 14 (Homo sapiens, UniProt Q16539); experiment: Inhibition of p38 alpha in human A-375 cells at 5 uM by KiNativ Profiling analysis relative to control; format: cell-based
[10] = target: Calcium/calmodulin-dependent protein kinase type II subunit delta (Homo sapiens) (UniProt Q13557); experiment: Inhibition of CaMK2d Lys1 labeling site in human A-375 cells at 0.05 uM by KiNativ Profiling analysis relative to control; format: cell-based
[11] = target: Tyrosine-protein kinase Yes (Homo sapiens) (UniProt P07947); experiment: Inhibition of YES ACT labeling site in human A-375 cells at 5 uM by KiNativ Profiling analysis relative to control; format: cell-based
[12] = target: Phosphatidylinositol 4,5-bisphosphate 3-kinase catalytic subunit beta isoform (Homo sapiens) (UniProt P42338); experiment: Inhibition of PIK3CB ATP labeling site in human A-375 cells at 0.05 uM by KiNativ Profiling analysis relative to control; format: cell-based
[13] = target: DNA-PK/Ku70/Ku85 (Homo sapiens) (UniProt P78527+P12956+P13010); experiment: Inhibition of DNAPK ATP labeling site harbouring EHPFLVKGGEDLR in human A-375 cells at 0.05 uM by KiNativ Profiling analysis relative to control; format: cell-based
[14] = target: Protein kinase C beta type (Homo sapiens) (UniProt P05771); experiment: Inhibition of PKCb Lys2 labeling site in human A-375 cells at 0.05 uM by KiNativ Profiling analysis relative to control; format: cell-based
[15] = target: Cyclin-dependent kinase 4 (Homo sapiens) (UniProt P11802); experiment: Inhibition of CDK4 Lys2 labeling site in human A-375 cells at 0.5 uM by KiNativ Profiling analysis relative to control; format: cell-based
How it was run: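 Live A375 melanoma cells were treated with compound at 5 or 0.5 μM. The cells were then lysed, and the lysates were labeled with a lysine-reactive ATP or ADP-biotin acyl probe (KiNativ). Inhibition is the compound's protection of each kinase labeling-site peptide from probe labeling, relative to untreated control.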

[16] = target: Serine/threonine-protein kinase WNK2 (Homo sapiens) (UniProt Q9Y3S1); experiment: Inhibition of Wnk2 ATP Loop labeling site in human A-375 cells at 5 uM by KiNativ Profiling analysis relative to control; format: cell-based
[17] = target: Calcium/calmodulin-dependent protein kinase type II subunit gamma (Homo sapiens) (UniProt Q13555); experiment: Inhibition of CaMK2g Lys1 labeling site harbouring KTSTQEYAAKIINTKK in human A-375 cells at 0.05 uM by KiNativ Profiling analysis relative to control; format: cell-based
[18] = target: T1, Phosphatidylinositol 5-phosphate 4-kinase type-2 gamma (Homo sapiens) (UniProt Q8TBX8); experiment: Inhibition of PIP4K2C ATP labeling site harbouring VKELPTLKDMDFLNK in human A-375 cells at 0.5 uM by KiNativ Profiling analysis relative to control; format: cell-based
T1 sequence (whole entry): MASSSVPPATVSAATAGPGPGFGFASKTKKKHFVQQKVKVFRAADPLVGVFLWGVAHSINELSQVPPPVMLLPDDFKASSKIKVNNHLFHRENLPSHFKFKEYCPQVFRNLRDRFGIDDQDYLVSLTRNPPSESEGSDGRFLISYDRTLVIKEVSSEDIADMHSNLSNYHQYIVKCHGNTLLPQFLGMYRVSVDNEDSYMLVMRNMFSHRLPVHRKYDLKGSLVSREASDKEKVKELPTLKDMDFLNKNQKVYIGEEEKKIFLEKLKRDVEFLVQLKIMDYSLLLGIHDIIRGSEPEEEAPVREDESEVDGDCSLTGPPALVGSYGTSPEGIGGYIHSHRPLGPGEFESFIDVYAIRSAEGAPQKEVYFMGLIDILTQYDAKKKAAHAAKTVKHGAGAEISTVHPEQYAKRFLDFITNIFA
How it was run: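 Live A375 melanoma cells were treated with compound at 5 or 0.5 μM, then lysed. Lysates were labeled with a lysine-reactive ATP or ADP-biotin probe. Read-out was the compound's protection of kinase labeling sites from probe labeling (KiNativ).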

[19] = target: Ribosomal protein S6 kinase alpha-1 (Homo sapiens) (UniProt Q15418); experiment: Inhibition of RSK1 domain1 Lys1 labeling site in human A-375 cells at 0.05 uM by KiNativ Profiling analysis relative to control; format: cell-based
[20] = test system: GEN2.2; experiment: Inhibition of CL097 induced JNK1/2 phosphorylation level in human GEN2.2 cells at 1 uM preincubated with compound for 1 hr followed by CL097 stimulation and measured after 30 mins by Western blot analysis; format: functional, cell-based
How it was run: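 Gen2.2 cells were pretreated with compound at 1 μM for 1 h, then stimulated with CL097 for 30 min. Lysates were analysed by Western blot for phosphorylation of p105, p38 and JNK1/2.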

Chain of Mitogen-activated protein kinase 14 (Q16539 whole entry): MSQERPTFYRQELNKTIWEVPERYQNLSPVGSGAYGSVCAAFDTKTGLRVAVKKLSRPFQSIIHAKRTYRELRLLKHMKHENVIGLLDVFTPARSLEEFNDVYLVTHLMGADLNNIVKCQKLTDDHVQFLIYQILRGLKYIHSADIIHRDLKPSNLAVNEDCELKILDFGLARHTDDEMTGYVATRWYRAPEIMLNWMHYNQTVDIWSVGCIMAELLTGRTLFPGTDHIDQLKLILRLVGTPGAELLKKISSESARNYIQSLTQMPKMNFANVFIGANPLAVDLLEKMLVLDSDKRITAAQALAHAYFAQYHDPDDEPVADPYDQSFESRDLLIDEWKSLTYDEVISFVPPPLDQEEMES
Chain of Calcium/calmodulin-dependent protein kinase type II subunit gamma (Homo sapiens) (Q13555 whole entry): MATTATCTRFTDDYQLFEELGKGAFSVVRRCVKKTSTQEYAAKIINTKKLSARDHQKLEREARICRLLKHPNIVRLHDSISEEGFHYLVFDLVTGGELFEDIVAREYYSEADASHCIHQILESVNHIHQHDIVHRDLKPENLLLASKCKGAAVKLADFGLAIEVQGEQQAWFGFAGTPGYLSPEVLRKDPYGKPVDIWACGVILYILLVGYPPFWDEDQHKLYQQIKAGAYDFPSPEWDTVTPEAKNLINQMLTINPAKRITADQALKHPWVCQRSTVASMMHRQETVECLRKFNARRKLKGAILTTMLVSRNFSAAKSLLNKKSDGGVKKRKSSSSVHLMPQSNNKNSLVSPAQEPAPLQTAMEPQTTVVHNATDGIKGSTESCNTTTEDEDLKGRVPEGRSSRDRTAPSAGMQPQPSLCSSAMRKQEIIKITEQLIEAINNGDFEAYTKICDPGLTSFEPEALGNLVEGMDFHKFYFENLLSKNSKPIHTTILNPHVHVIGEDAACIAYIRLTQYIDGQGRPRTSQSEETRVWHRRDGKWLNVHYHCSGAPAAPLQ
Chain of Phosphatidylinositol 4-kinase beta (Homo sapiens) (Q9UBF8 2-816 limits assumed): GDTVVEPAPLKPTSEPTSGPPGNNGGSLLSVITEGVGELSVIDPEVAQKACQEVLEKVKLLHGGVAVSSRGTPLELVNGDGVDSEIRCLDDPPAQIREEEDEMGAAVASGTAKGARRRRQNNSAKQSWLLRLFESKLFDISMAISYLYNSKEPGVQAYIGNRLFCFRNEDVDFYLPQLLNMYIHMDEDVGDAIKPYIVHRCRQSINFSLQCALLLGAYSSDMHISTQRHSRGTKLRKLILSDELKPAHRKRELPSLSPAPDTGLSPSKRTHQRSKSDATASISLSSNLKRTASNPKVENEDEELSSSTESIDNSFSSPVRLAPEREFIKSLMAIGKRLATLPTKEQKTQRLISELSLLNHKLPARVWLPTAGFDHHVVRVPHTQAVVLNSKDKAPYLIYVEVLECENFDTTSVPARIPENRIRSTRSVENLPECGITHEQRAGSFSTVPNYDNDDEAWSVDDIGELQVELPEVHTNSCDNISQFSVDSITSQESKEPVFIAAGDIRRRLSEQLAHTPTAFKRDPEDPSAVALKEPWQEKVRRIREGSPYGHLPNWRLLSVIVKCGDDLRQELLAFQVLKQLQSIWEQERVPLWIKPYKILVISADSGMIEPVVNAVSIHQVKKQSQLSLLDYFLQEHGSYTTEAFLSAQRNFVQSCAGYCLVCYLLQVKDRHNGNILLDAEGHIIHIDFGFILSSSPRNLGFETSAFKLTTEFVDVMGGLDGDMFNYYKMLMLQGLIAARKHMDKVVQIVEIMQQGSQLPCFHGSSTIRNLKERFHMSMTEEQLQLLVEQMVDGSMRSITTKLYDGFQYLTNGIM
Chain of STE20-like serine/threonine-protein kinase (Homo sapiens) (Q9H2G2 whole entry, looked up): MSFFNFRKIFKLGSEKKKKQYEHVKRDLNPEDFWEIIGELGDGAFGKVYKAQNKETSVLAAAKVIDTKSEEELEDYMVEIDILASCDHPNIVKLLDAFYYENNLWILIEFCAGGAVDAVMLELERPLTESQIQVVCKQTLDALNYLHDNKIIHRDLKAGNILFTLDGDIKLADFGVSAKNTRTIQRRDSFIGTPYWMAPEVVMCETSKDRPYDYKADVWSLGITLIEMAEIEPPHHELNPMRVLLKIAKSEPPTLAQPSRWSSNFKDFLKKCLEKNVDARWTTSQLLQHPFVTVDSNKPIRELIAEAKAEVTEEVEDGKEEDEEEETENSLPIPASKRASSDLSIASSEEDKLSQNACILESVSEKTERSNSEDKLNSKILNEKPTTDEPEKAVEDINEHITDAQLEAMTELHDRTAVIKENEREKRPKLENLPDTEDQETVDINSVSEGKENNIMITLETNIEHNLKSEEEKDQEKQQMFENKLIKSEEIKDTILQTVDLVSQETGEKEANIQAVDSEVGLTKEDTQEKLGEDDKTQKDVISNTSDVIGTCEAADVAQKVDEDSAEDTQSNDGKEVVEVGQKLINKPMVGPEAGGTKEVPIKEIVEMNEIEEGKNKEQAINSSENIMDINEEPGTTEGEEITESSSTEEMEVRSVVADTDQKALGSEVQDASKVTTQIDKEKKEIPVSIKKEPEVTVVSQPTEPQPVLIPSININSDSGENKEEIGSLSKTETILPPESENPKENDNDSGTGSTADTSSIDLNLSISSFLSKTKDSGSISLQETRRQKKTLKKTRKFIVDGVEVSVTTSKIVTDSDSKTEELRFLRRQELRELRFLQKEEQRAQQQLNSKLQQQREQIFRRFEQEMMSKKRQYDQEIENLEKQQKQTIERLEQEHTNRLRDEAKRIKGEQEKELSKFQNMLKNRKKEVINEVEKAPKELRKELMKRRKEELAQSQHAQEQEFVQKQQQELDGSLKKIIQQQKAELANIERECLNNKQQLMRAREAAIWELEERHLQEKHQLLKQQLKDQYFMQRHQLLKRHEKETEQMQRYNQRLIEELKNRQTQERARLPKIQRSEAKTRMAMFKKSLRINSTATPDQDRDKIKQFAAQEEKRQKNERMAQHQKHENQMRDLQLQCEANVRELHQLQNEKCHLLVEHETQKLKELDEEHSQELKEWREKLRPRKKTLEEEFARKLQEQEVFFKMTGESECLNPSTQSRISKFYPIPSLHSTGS
Chain of Protein kinase C beta type (Homo sapiens) (P05771 2-671 limits assumed): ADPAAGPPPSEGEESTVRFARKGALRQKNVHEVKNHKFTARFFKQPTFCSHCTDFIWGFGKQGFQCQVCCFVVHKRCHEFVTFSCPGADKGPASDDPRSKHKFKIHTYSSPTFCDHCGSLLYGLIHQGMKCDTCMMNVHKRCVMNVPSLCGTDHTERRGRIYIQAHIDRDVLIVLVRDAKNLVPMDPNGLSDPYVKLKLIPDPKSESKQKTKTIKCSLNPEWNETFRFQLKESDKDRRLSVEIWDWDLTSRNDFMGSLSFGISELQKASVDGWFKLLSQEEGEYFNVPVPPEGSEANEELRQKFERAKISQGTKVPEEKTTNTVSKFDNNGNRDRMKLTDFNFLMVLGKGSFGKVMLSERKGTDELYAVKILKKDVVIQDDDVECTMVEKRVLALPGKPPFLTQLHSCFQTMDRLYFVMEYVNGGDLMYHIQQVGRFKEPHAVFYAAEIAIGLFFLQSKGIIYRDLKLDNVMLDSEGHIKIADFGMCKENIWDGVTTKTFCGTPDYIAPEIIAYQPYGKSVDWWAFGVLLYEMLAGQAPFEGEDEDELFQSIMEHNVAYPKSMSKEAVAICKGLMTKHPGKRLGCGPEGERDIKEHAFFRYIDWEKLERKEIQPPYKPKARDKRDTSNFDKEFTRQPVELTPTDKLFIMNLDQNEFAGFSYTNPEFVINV
Chain of Ribosomal protein S6 kinase alpha-1 (Homo sapiens) (Q15418 whole entry, the tested form may be a part): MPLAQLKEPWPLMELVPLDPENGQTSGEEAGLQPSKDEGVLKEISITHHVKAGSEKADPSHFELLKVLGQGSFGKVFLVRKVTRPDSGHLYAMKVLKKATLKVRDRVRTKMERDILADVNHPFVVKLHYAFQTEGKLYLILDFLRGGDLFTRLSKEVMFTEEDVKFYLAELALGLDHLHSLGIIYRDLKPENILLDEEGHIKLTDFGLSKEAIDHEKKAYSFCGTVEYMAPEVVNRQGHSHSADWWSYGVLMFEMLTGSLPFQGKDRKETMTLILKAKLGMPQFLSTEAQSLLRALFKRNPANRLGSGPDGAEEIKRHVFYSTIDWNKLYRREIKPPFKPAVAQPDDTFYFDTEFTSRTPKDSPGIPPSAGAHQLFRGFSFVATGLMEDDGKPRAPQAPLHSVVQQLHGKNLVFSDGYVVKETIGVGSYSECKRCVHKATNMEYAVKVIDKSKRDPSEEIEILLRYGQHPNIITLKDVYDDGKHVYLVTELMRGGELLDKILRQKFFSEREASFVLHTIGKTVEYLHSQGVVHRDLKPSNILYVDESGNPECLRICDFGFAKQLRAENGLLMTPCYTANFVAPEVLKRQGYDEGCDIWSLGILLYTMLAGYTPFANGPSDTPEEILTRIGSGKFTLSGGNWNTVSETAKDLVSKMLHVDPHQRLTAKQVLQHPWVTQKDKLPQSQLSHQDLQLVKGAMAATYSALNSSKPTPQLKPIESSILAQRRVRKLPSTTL

CCN1CCN(Cc2ccc(NC(=O)c3ccc(C)c(/C=C/c4cnc5[nH]ccc5c4OC)c3)cc2C(F)(F)F)CC1
inhibition [1]: 15.3% | inhibition [2]: 1.4% | inhibition [3]: 43.4% | inhibition [4]: 0.2% | inhibition [5]: -4.3% | inhibition [6]: 2.2% | inhibition [7]: 48.2% | inhibition [8]: 31.7% | inhibition [9]: 83.3% | inhibition [10]: 14% | inhibition [11]: > 99% | inhibition [12]: 38.5% | inhibition [13]: 9.9% | inhibition [14]: 58% | inhibition [15]: 9.2% | inhibition [16]: 13.7% | inhibition [17]: 14.5% | inhibition [18]: -5.8% | inhibition [19]: -0.5%

CCN1CCN(Cc2ccc(NC(=O)c3ccc(C)c(Oc4ccnc5[nH]ccc45)c3)cc2C(F)(F)F)CC1
inhibition [1]: 11.4% | inhibition [2]: -4.7% | inhibition [3]: 42.1% | inhibition [4]: 1.6% | inhibition [20]: Active | inhibition [5]: 6.9% | inhibition [6]: 13% | inhibition [7]: 65% | inhibition [8]: 15.6% | inhibition [9]: 53.3% | inhibition [10]: 13.1% | inhibition [11]: 89.6% | inhibition [12]: 3.1% | inhibition [13]: -9.3% | inhibition [14]: 45.3% | inhibition [15]: 5.7% | inhibition [16]: 13.1% | inhibition [17]: 16.6% | inhibition [18]: 3.2% | inhibition [19]: -1.6%

CNc1cc(Oc2cc(C(=O)Nc3cc(-n4cnc(C)c4)cc(C(F)(F)F)c3)ccc2C)ncn1
inhibition [20]: inactive
